Experimental data reported in ChEMBL document CHEMBL3045489, “Synthesis, fungicidal activity, and QSAR of a series of 2-dichlorophenyl-3-triazolylpropyl ethers” (J Agric Food Chem, 2000).
≈ marks a conversion by molar mass, not a printed value. Calls of active or inactive are those of the source. The calls are words filed in the database; no cut-off is given here.

Tests used:
[1] = target: T1, Lanosterol 14-alpha demethylase (Mycosarcoma maydis, UniProt P49602); assay: Inhibition of 14alpha-demethylase Ustilago maydis ATCC 14826 assessed as reduction in 14alpha-methylfecosterol; details: read-out: I50 (converted)
T1 sequence (P49602 whole entry): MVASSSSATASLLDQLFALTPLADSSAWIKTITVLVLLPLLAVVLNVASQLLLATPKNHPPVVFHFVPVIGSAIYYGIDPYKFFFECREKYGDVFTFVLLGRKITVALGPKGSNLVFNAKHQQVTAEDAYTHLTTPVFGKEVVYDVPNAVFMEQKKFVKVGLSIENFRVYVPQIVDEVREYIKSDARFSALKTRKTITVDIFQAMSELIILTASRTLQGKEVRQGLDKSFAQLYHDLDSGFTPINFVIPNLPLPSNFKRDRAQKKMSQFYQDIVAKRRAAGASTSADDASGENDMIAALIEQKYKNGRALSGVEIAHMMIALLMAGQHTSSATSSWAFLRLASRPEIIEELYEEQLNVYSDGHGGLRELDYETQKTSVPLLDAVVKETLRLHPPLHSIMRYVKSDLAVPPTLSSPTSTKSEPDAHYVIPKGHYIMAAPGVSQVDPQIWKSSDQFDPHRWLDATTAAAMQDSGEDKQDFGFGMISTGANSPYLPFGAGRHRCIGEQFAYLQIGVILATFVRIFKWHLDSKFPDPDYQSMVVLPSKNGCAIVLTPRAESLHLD
Method in brief: (§1)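 Actively growing broth cultures of U. maydis ATCC 14826 were incubated 18 h with increasing compound concentrations. Sterols were then extracted and analysed, and 14α-demethyl and 14α-methyl sterols quantified.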

[2] = target: T2, Lanosterol 14-alpha demethylase (Mycosarcoma maydis) (UniProt P49602); assay: Inhibition of 14alpha-demethylase Ustilago maydis ATCC 14826 assessed as reduction in 14alpha-methylfecosterol at 20 mg/ml (reference value: 0.4%); set-up: scale not given: the % may be the effect or the level left; method in brief: as §1
T2 sequence (whole entry): T1 sequence (P49602 whole entry)

[3] = target: T2, Lanosterol 14-alpha demethylase (Mycosarcoma maydis); assay: Inhibition of 14alpha-demethylase Ustilago maydis ATCC 14826 assessed as reduction in ergosterol at 20 mg/ml (reference value: 61%); set-up: scale not given: the % may be the effect or the level left; method in brief: as §1
[4] = target: T2, Lanosterol 14-alpha demethylase (Mycosarcoma maydis); assay: Inhibition of 14alpha-demethylase Ustilago maydis ATCC 14826 assessed as reduction in obtusifoliol at 20 mg/ml (reference value: 0.7%); set-up: scale not given: the % may be the effect or the level left; method in brief: as §1
[5] = target: T2, Lanosterol 14-alpha demethylase (Mycosarcoma maydis); assay: Inhibition of 14alpha-demethylase Ustilago maydis ATCC 14826 assessed as reduction in eburicol at 20 mg/ml (reference value: 3.4%); set-up: scale not given: the % may be the effect or the level left; method in brief: as §1
Ustilago maydis [6] = assay: Antifungal activity against Ustilago maydis assessed as inhibition of radial growth on potato dextrose; format: functional, organism-based; details: Mycosarcoma maydis
Pyrenophora teres = assay: Antifungal activity against Pyrenophora teres assessed as inhibition of radial growth on potato dextrose; format: functional, organism-based
Bipolaris maydis = assay: Antifungal activity against Cochliobolus heterostrophus assessed as inhibition of radial growth on potato dextrose; format: functional, organism-based
Method in brief: (§2)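 Radial growth inhibition on potato dextrose or Czapek agar across 100-0.1 mg L-1. ED50 calculated for each compound.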

Oculimacula yallundae = assay: Antifungal activity against Oculimacula yallundae assessed as inhibition of radial growth on potato dextrose; format: functional, organism-based; method in brief: as §2
Fusarium graminearum = assay: Antifungal activity against Fusarium graminearum assessed as inhibition of radial growth on potato dextrose; format: functional, organism-based; method in brief: as §2
Cercospora beticola = assay: Antifungal activity against Cercospora beticola assessed as inhibition of radial growth on potato dextrose; format: functional, organism-based; method in brief: as §2
Botrytis cinerea = assay: Antifungal activity against Botryotinia fuckelianaassessed as inhibition of radial growth on potato dextrose; format: functional, organism-based; method in brief: as §2
Podosphaera fuliginea [7] = assay: Fungicidal activity against Podosphaera fuliginea inoculated in […] placed in growth room after 24 hr incubation assessed as direct protection after 6 to 10 days; format: functional
Uromyces appendiculatus [8] = assay: Fungicidal activity against Uromyces appendiculatus inoculated in Phaseolus vulgaris placed in growth room after 24 hr incubation assessed as disease cure after 24 hr of inoculation; format: functional
Method in brief: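 Bean rust curative test with the same plants, spray formulation (acetone/water 1:4 with Tween 20), 100 to 0.001 mg L-1 range and U. appendiculatus inoculum (1 × 10^5 spores mL-1). Compound applied 24 h after inoculation. Read-out expressed as MIC.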

Uromyces appendiculatus [9] = assay: Fungicidal activity against Uromyces appendiculatus inoculated in Phaseolus vulgaris placed in growth room after 24 hr incubation assessed as direct protection after 6 to 10 days; format: functional
Method in brief: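 Bean plants grown at 22 ± 1 °C, 80 ± 10% RH. Compound in acetone/water (1:4 v/v) with Tween 20 (0.4 mg mL-1) was sprayed on leaves until moist at 100 to 0.001 mg L-1. One day later leaves were inoculated with U. appendiculatus uredospores (1 × 10^5 spores mL-1), held 24 h at 22 ± 2 °C and 100% RH, then moved to the growth room. Scored at 6, 8 and 10 days as MIC.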

Ustilago maydis [10] = assay: Antifungal activity against Ustilago maydis sporidia assessed as swollen, multicellular and branched sporidia at 0.25 to 50 mg/ml measured after 18 hr by light microscopy; format: functional, organism-based; details: Mycosarcoma maydis
Method in brief: (§3)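 U. maydis sporidia grown in Coursen and Sisler broth and treated at 0.25 to 50 mg mL-1 for 18 h. Cell morphology and division examined by interference contrast (Nomarski) and fluorescence microscopy.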

Podosphaera fuliginea [11] = assay: Fungicidal activity against Podosphaera fuliginea inoculated in […] placed in growth room after 24 hr incubation assessed as disease cure after 24 hr of inoculation; format: functional
Ustilago maydis [12] = assay: Antifungal activity against Ustilago maydis sporidia assessed as cell division at 0.25 to 50 mg/ml by light microscopy; format: functional, organism-based; details: Mycosarcoma maydis; method in brief: as §3

Compound	IC50 [1]	Activity [2]	Activity [3]	Activity [4]	Activity [5]	EC50 (Ustilago maydis [6])	EC50 (Pyrenophora teres)	EC50 (Bipolaris maydis)	EC50 (Oculimacula yallundae)	EC50 (Fusarium graminearum)	EC50 (Cercospora beticola)	EC50 (Botrytis cinerea)	MIC (Podosphaera fuliginea [7])	MIC (Uromyces appendiculatus [8])	MIC (Uromyces appendiculatus [9])	Activity (Ustilago maydis [10])	MIC (Podosphaera fuliginea [11])	Activity (Ustilago maydis [12])
C=CCOCC(Cn1cncn1)c1ccc(Cl)cc1Cl (racemic)	1.73 µM	8.8%	5.1%	20.6%	61.1%	0.22 µg/mL (≈ 0.705 µM)	1.4 µg/mL (≈ 4.48 µM)	0.16 µg/mL (≈ 0.512 µM)	0.29 µg/mL (≈ 0.929 µM)	8.5 µg/mL (≈ 27.2 µM)	0.21 µg/mL (≈ 0.673 µM)	1.5 µg/mL (≈ 4.8 µM)	30 µg/mL (≈ 96.1 µM)	28 µg/mL (≈ 89.7 µM)	200 µg/mL (≈ 641 µM)			
FC(F)C(F)(F)OCC(Cn1cncn1)c1ccc(Cl)cc1Cl (stereo not drawn) [TETRACONAZOLE]						0.25 µg/mL (≈ 0.672 µM)	0.4 µg/mL (≈ 1.07 µM)	< 0.1 µg/mL	0.45 µg/mL (≈ 1.21 µM)	4 µg/mL (≈ 10.7 µM)	0.12 µg/mL (≈ 0.322 µM)	1.2 µg/mL (≈ 3.22 µM)	0.05 µg/mL (≈ 0.134 µM)	25 µg/mL (≈ 67.2 µM)	25 µg/mL (≈ 67.2 µM)	Active	0.9 µg/mL (≈ 2.42 µM)	Active
